Legend:
[1] = FRET assay of NBD-Toc transfer from α-TTP variants to SUVs; type: biochemical; settings: for Rate of NBD-Toc transfer to SUV, Rate: PC vesicles, 0.225 μM NBD-Toc, 2 μM α-TTP, 100 μM vesicles, room temperature; for Rate of NBD-Toc transfer to SUV, Rate^mut/Rate^wt: relative to wild type; for Reduction of rate of transfer to SUVs: reduction relative to wild type
Summary of the method: (§1)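 Each protein (4 μM) was preloaded with 0.45 μM NBD-Toc for 15 min in SET buffer (pH 7.4). It was then stopped-flow mixed at room temperature with 200 μM acceptor vesicles of 97% liver PC and 3% TRITC-PE (finals 0.225 μM, 2 μM, 100 μM). Vesicles were sonicated SUVs (~60 nm) or extruded LUVs (150 nm). NBD quench was normalised to initial fluorescence and fitted single-exponentially.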

[2] = FRET assay of NBD-Toc transfer from α-TTP variants to LUVs; type: biochemical; settings: for Rate of NBD-Toc transfer to LUV, Rate: PC vesicles, 0.225 μM NBD-Toc, 2 μM α-TTP, 100 μM vesicles, room temperature; for Rate of NBD-Toc transfer to LUV, Rate^mut/Rate^wt: relative to wild type
Summary of the method: as §1

[3] = Dual polarization interferometry of protein adsorption to immobilized bilayer; type: binding; settings: for Ads^mut/Ads^wt (0.50 μM injection): 0.50 μM protein injection; for Ads^mut/Ads^wt (1.0 μM injection): 1.0 μM protein injection; for Fold change in affinity: relative to wild type; for Adsorption/binding to immobilized bilayers by DPI, % of wild type: injection concentration not stated
Summary of the method: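 Recombinant α-TTP (E. coli BL21(DE3), glutathione affinity, thrombin-cleaved) was dialysed 1 h at 4 °C into pH 7.4 phosphate/137 mM NaCl buffer. It was injected at 25 μl/min for 8 min over a 90:10 DOPC:DOPS bilayer on a silicon oxynitride chip at 20 °C. Adsorbed mass was measured at 0.5 and 1.0 μM in quadruplicate, two channels each. Kd came from fitting Bmax against concentration.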

| Adsorption/binding to immobilized bilayers by DPI, % of wild type [3] | Binding to immobilized bilayers, % of WT ([3]; printed "for LUVs") | Binding to immobilized bilayers, % of WT ([3]; printed "for SUVs") | Molecule | Rate of NBD-Toc transfer to SUV, Rate [1] | Rate of NBD-Toc transfer to SUV, Rate^mut/Rate^wt [1] | Reduction of transfer rate with LUVs versus SUVs ([2]; LUVs compared with SUVs) | Rate of NBD-Toc transfer to LUV, Rate [2] | Rate of NBD-Toc transfer to LUV, Rate^mut/Rate^wt [2] | Ads^mut/Ads^wt (0.50 μM injection) [3] | Ads^mut/Ads^wt (1.0 μM injection) [3] | Fold change in affinity [3] | Reduction of rate of transfer to SUVs [1] | Reduction of rate of ligand deposition in LUVs ([2]; reduction relative to wild type) | Effect on rate of NBD-Toc transfer to SUVs (in words) ([1]; compared with wild type or single mutants) |
| --- | --- | --- | --- | --- | --- | --- | --- | --- | --- | --- | --- | --- | --- | --- |
|  |  |  | WT: human α-tocopherol transfer protein, wild type, expressed in E. coli as GST fusion and cleaved | 0.127 ± 0.012 s⁻¹ | 100% | 8 fold | 0.016 ± 0.002 s⁻¹ | 100% | 1 | 1 | 0 |  |  |  |
|  |  |  | M264D: α-TTP mutant; surface methionine replaced with aspartate in a region predicted distant from the membrane plane (protein, UniProt P49638 1-278, looked up, variant M264D) Alpha-tocopherol transfer …: MAEARSQPSAGPQLNALPDHSPLLQPGLAALRRRAREAGVPLAPLPLTDSFLLRFLRARDFDLDLAWRLLKNYYKWRAECPEISADLHPRSIIGLLKAGYHGVLRSRDPTGSKVLIYRIAHWDPKVFTAYDVFRVSLITSELIVQEVETQRNGIKAIFDLEGWQFSHAFQITPSVAKKIAAVLTDSFPLKVRGIHLINEPVIFHAVFSMIKPFLTEKIKERIHMHGNNYKQSLLQHFPDILPLEYGGEEFSMEDICQEWTNFIDKSEDYLSSISESIQ | 0.116 ± 0.013 s⁻¹ | 91% |  | 0.008 ± 0.001 s⁻¹ | 50% | 0.66 | 0.81 |  | 9% | 50% |  |
| ~ 150% | 150% | 158% | R192H: naturally-occurring α-TTP mutant associated with heritable mild vitamin E deficiency in humans (protein, UniProt P49638 1-278, looked up, variant R192H) Alpha-tocopherol transfer …: MAEARSQPSAGPQLNALPDHSPLLQPGLAALRRRAREAGVPLAPLPLTDSFLLRFLRARDFDLDLAWRLLKNYYKWRAECPEISADLHPRSIIGLLKAGYHGVLRSRDPTGSKVLIYRIAHWDPKVFTAYDVFRVSLITSELIVQEVETQRNGIKAIFDLEGWQFSHAFQITPSVAKKIAAVLTDSFPLKVHGIHLINEPVIFHAVFSMIKPFLTEKIKERIHMHGNNYKQSLLQHFPDILPLEYGGEEFSMEDICQEWTNFIMKSEDYLSSISESIQ | 0.106 ± 0.008 s⁻¹ | 83% |  | 0.012 ± 0.003 s⁻¹ | 75% | 1.58 | 1.50 |  |  |  |  |
|  |  |  | M209A: α-TTP mutant, Met209 to Ala (protein, UniProt P49638 1-278, looked up, variant M209A) Alpha-tocopherol transfer …: MAEARSQPSAGPQLNALPDHSPLLQPGLAALRRRAREAGVPLAPLPLTDSFLLRFLRARDFDLDLAWRLLKNYYKWRAECPEISADLHPRSIIGLLKAGYHGVLRSRDPTGSKVLIYRIAHWDPKVFTAYDVFRVSLITSELIVQEVETQRNGIKAIFDLEGWQFSHAFQITPSVAKKIAAVLTDSFPLKVRGIHLINEPVIFHAVFSAIKPFLTEKIKERIHMHGNNYKQSLLQHFPDILPLEYGGEEFSMEDICQEWTNFIMKSEDYLSSISESIQ | 0.140 ± 0.012 s⁻¹ | 110% |  | 0.025 ± 0.005 s⁻¹ | 156% | 1.01 | 1.12 |  |  |  | essentially no effect |
|  |  |  | I202D: α-TTP mutant, Ile202 to Asp (helix A10) (protein, UniProt P49638 1-278, looked up, variant I202D) Alpha-tocopherol transfer …: MAEARSQPSAGPQLNALPDHSPLLQPGLAALRRRAREAGVPLAPLPLTDSFLLRFLRARDFDLDLAWRLLKNYYKWRAECPEISADLHPRSIIGLLKAGYHGVLRSRDPTGSKVLIYRIAHWDPKVFTAYDVFRVSLITSELIVQEVETQRNGIKAIFDLEGWQFSHAFQITPSVAKKIAAVLTDSFPLKVRGIHLINEPVDFHAVFSMIKPFLTEKIKERIHMHGNNYKQSLLQHFPDILPLEYGGEEFSMEDICQEWTNFIMKSEDYLSSISESIQ | 0.028 ± 0.002 s⁻¹ | 22% |  | 0.005 ± 0.002 s⁻¹ | 31% | 0.29 | 0.27 | 5 | 78% |  |  |
|  |  |  | M209D: α-TTP mutant, Met209 to Asp (helix A10) (protein, UniProt P49638 1-278, looked up, variant M209D) Alpha-tocopherol transfer …: MAEARSQPSAGPQLNALPDHSPLLQPGLAALRRRAREAGVPLAPLPLTDSFLLRFLRARDFDLDLAWRLLKNYYKWRAECPEISADLHPRSIIGLLKAGYHGVLRSRDPTGSKVLIYRIAHWDPKVFTAYDVFRVSLITSELIVQEVETQRNGIKAIFDLEGWQFSHAFQITPSVAKKIAAVLTDSFPLKVRGIHLINEPVIFHAVFSDIKPFLTEKIKERIHMHGNNYKQSLLQHFPDILPLEYGGEEFSMEDICQEWTNFIMKSEDYLSSISESIQ | 0.047 ± 0.004 s⁻¹ | 37% |  | 0.013 ± 0.001 s⁻¹ | 81% | 0.39 | 0.42 | 1.2 | 63% |  |  |
|  |  |  | V206A: α-TTP mutant, Val206 to Ala (protein, UniProt P49638 1-278, looked up, variant V206A) Alpha-tocopherol transfer …: MAEARSQPSAGPQLNALPDHSPLLQPGLAALRRRAREAGVPLAPLPLTDSFLLRFLRARDFDLDLAWRLLKNYYKWRAECPEISADLHPRSIIGLLKAGYHGVLRSRDPTGSKVLIYRIAHWDPKVFTAYDVFRVSLITSELIVQEVETQRNGIKAIFDLEGWQFSHAFQITPSVAKKIAAVLTDSFPLKVRGIHLINEPVIFHAAFSMIKPFLTEKIKERIHMHGNNYKQSLLQHFPDILPLEYGGEEFSMEDICQEWTNFIMKSEDYLSSISESIQ | 0.154 ± 0.012 s⁻¹ | 121% |  | 0.016 ± 0.002 s⁻¹ | 100% | 0.93 | 1.14 |  |  |  |  |
| 123% |  |  | K211A: α-TTP mutant, surface Lys211 (helix A10) to Ala (protein, UniProt P49638 1-278, looked up, variant K211A) Alpha-tocopherol transfer …: MAEARSQPSAGPQLNALPDHSPLLQPGLAALRRRAREAGVPLAPLPLTDSFLLRFLRARDFDLDLAWRLLKNYYKWRAECPEISADLHPRSIIGLLKAGYHGVLRSRDPTGSKVLIYRIAHWDPKVFTAYDVFRVSLITSELIVQEVETQRNGIKAIFDLEGWQFSHAFQITPSVAKKIAAVLTDSFPLKVRGIHLINEPVIFHAVFSMIAPFLTEKIKERIHMHGNNYKQSLLQHFPDILPLEYGGEEFSMEDICQEWTNFIMKSEDYLSSISESIQ | 0.105 ± 0.008 s⁻¹ | 83% |  | 0.011 ± 0.001 s⁻¹ | 69% | 1.23 | 0.95 |  |  |  |  |
|  |  |  | I202D/M209D: α-TTP double mutant (protein, UniProt P49638 1-278, looked up, variant I202D M209D) Alpha-tocopherol transfer …: MAEARSQPSAGPQLNALPDHSPLLQPGLAALRRRAREAGVPLAPLPLTDSFLLRFLRARDFDLDLAWRLLKNYYKWRAECPEISADLHPRSIIGLLKAGYHGVLRSRDPTGSKVLIYRIAHWDPKVFTAYDVFRVSLITSELIVQEVETQRNGIKAIFDLEGWQFSHAFQITPSVAKKIAAVLTDSFPLKVRGIHLINEPVDFHAVFSDIKPFLTEKIKERIHMHGNNYKQSLLQHFPDILPLEYGGEEFSMEDICQEWTNFIMKSEDYLSSISESIQ |  | 11% |  | 0.008 ± 0.003 s⁻¹ | 50% | 0.13 | 0.07 | 10.9 |  |  |  |
|  |  |  | F165D/M209D: α-TTP double mutant (protein, UniProt P49638 1-278, looked up, variant F165D M209D) Alpha-tocopherol transfer …: MAEARSQPSAGPQLNALPDHSPLLQPGLAALRRRAREAGVPLAPLPLTDSFLLRFLRARDFDLDLAWRLLKNYYKWRAECPEISADLHPRSIIGLLKAGYHGVLRSRDPTGSKVLIYRIAHWDPKVFTAYDVFRVSLITSELIVQEVETQRNGIKAIFDLEGWQDSHAFQITPSVAKKIAAVLTDSFPLKVRGIHLINEPVIFHAVFSDIKPFLTEKIKERIHMHGNNYKQSLLQHFPDILPLEYGGEEFSMEDICQEWTNFIMKSEDYLSSISESIQ | 0.034 ± 0.003 s⁻¹ | 27% |  | 0.010 ± 0.001 s⁻¹ | 62% | 0.01 | 0.18 |  |  |  |  |

From article PMC3038628 (Journal of molecular biology, 2010)
